Compound activity (PubChem BioAssay)
FXN GAA850 act: frataxin GAA850 promoter activation; 360,000 compounds, 0.56% hits; HEK293 lucGAA850 FXN promoter luciferase reporter, 24 h; percent of 10 µM SAHA response; activation, % at 6 µM; AID 540364;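 active means activation above the average of all compounds screened plus 3 SD, cutoff fixed separately per campaign, cut at about 7.5% in these data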
SENP1 FRET inh: blocks the human SENP1 SUMO protease catalytic domain; inhibition, % at 10 µM; 360,000 compounds, 0.21% hits; AID 624204; recombinant SENP1 catalytic domain, CyPet-SUMO1-YPet FRET cleavage;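 active means inhibition at least 30% at 10 µM, raw YFP signal under a set limit, fluorescence ratio 0.5 to 1.5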
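Material: hSENP1 catalytic domain, recombinant; medium: Tris pH 8 with BME, BSA, NP40 and catalase; compound: single concentration of 10 µM compound, 0.5% DMSO final; technique: FRET read of cyan and yellow fluorescence; timing: 50 min enzyme reaction, room temperature, light-protected; reagent: SFCypet-SUMO1-SFYpet substrate at 25 nM; control set: no-enzyme low, enzyme-DMSO high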
PfM18AAP inh-1: PfM18AAP enzyme inhibition; recombinant PfM18AAP, H-Glu-NHMec fluorogenic cleavage; inhibition, % at 7.35 µM; 290,000 compounds, 1.2% hits;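 active means inhibition above the campaign mean inhibition over all tested compounds plus 3 SD, cut at about 28% in these data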
CTSL1 counter-1: blocks F. hepatica cathepsin L1 in PFM18AAP counter-screen. 300,000 compounds, 0.49% hits. AID 1906. inhibition, % at 5.96 µM. recombinant F. hepatica cathepsin L1, Z-Leu-Arg-MCA fluorescence;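 active means inhibition above the mean of all tested compounds plus 3 SD, set per screening campaign, cut at about 17% in these data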
HDAC3 inh: human HDAC3 inhibition | recombinant HDAC3, fluorogenic peptide/trypsin coupled, fluorescence | AID 2718 | O15379 | inhibition, % at 8.3 µM | 320,000 compounds, 0.15% hits; in the data active means inhibition above about 26%, passing the limit was not always enough
AHR activator: activators of human aryl hydrocarbon receptor; AHR-responsive luciferase reporter cells, luminescence; AID 2796; 320,000 compounds, 2.5% hits; activation, % at 5 µM; P35869; in the data active means activation above about 47%
PfM18AAP inh-2: confirmation of Plasmodium falciparum M18 aspartyl aminopeptidase inhibitors | shares compounds with PfM18AAP inh-1 | recombinant PfM18AAP, H-Glu-NHMec fluorogenic cleavage | inhibition, % at 7.35 µM | 2,400 compounds, 28% hits | AID 2170;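 active means mean inhibition over replicate wells above the hit cutoff set for the earlier primary screen, cut at about 29% in these data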
CTSL1 counter-2: counter-screen for PFM18AAP inhibitors: confirmation of human cathepsin L inhibitors | shares compounds with PfM18AAP inh-1 | purified cathepsin L1, Z-Leu-Arg-MCA fluorescence | inhibition, % at 5.96 µM | 2,400 tested, under 10 active | AID 2178;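 active means average inhibition across replicates above the hit cutoff set in the earlier primary screen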
Target sequence (P07711 whole entry, looked up): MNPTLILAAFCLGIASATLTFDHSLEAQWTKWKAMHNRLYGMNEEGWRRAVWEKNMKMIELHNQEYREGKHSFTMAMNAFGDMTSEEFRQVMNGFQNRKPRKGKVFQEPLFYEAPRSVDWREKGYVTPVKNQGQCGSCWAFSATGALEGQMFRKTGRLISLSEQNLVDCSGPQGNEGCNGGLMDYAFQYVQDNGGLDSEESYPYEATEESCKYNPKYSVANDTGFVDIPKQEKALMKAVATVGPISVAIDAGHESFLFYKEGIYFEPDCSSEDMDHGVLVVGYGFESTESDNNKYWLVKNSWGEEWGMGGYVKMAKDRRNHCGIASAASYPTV
Numbers stand for hits; - = inactive; ? = inconclusive; . = not tested or not shown. An excerpt weighted towards active compounds, which were near 4.2% of everything screened.

SMILES | FXN GAA850 act | SENP1 FRET inh | PfM18AAP inh-1 | CTSL1 counter-1 | HDAC3 inh | AHR activator | PfM18AAP inh-2 | CTSL1 counter-2
Cc1cccc(C)c1-n1c(C)cc(/C=N\Nc2ccc([N+](=O)[O-])cn2)c1C | - | - | 51 | - | - | - | - | -
O=C(Nc1ccccc1F)C(=O)Nc1cccc2ccccc12 | - | - | - | - | ? | - | . | .
CCOc1ccc2c(c1)/C(=N/N1C(=O)c3ccccc3C1=O)C(=O)N2 | - | - | - | - | - | - | . | .
O=C(O)c1ccccc1C(=O)Nc1n[nH]c(=S)s1 | - | - | 63 | - | ? | - | - | -
Brc1ccc(CSc2ccc3nnc(-c4cccnc4)n3n2)cc1 | - | - | - | - | - | - | . | .
O=S(=O)(Nc1ccc(-c2nc3cccnc3s2)cc1)c1cc(F)ccc1F | - | - | - | - | - | - | . | .
CCn1c(/C=C/c2ccc(O)c(O)c2)nc2ccccc2c1=O | - | - | 54 | . | - | . | 43 | -
CCn1nc(NC(=O)c2ccccc2)c2cc3cccc(C)c3nc21 | - | - | - | - | - | - | . | .
Cc1nc2c(cc1C(=O)N/N=C/c1ccc(O)c(O)c1)c(=O)n(C)c(=O)n2C | - | - | 62 | - | - | - | 68 | -
CC[C@@H](C)[C@H](N)C(=O)NC[C@H]1O[C@@H](n2cnc3c(N)ncnc32)[C@H](O)[C@@H]1O | - | - | . | . | . | . | . | .
C[C@H](CO)N1C[C@H](C)[C@@H](CN(C)Cc2cccc(C(F)(F)F)c2)OCc2cnnn2CCCC1=O | - | - | . | . | . | . | . | .
CCc1nc2ccc(C(=O)N3CCN(c4ccccc4)CC3)cn2c1N(C)CCCc1ccccc1 | - | - | . | . | . | . | . | .
Cc1ccc(NC(=O)NNc2cccc(Cl)n2)cc1 | - | - | 53 | - | - | - | - | -
CC1(C(=O)Nc2ccc3c(c2)OCCO3)CCN1C(=O)c1cccc(F)c1 (centres undefined) | - | - | . | . | . | . | . | .
Cc1ccc(NC(=O)CCC(=O)c2cc(C)sc2C)nc1 | - | - | . | - | . | - | . | .
O=c1oc2c(-c3ccc([N+](=O)[O-])cc3)cc(O)cc2s1 | - | - | 33 | - | - | - | - | -
Cc1sc(NC(=O)C2CCCCC2C(=O)O)c(C(N)=O)c1C (centres undefined) | - | - | 36 | - | - | - | - | -
CCc1n[nH]c(=S)n1/N=C/c1cccc2ccccc12 | - | - | - | - | - | - | . | .
O=C(Nc1nc(-c2ccccn2)cs1)Nc1ccc(F)cc1F | - | - | 48 | - | - | - | - | -
O=C(CSc1ccc2ccccc2c1)Nn1cnnc1 | - | - | 65 | - | - | - | 51 | -
N#Cc1c(NC(=O)CSc2ncn[nH]2)sc2c1CCCCC2 | - | - | 32 | - | - | - | - | -
O=C(Nn1cnnc1)c1ccc(F)c(S(=O)(=O)N2CCCCC2)c1 | - | - | 47 | - | - | - | 53 | -
O=C(/C=C/c1ccc(O)c(O)c1)NC(=O)c1ccccc1O | - | - | 77 | - | - | - | 62 | -
O=c1nc(/C=C/c2ccc(O)c(O)c2)oc2ccccc12 | - | - | 63 | . | . | . | 56 | -
COc1cc2ccc(=O)oc2c(O)c1OCC=C(C)C | - | - | 40 | - | - | - | - | -
SMILES | FXN GAA850 act | SENP1 FRET inh | PfM18AAP inh-1 | CTSL1 counter-1 | HDAC3 inh | AHR activator | PfM18AAP inh-2 | CTSL1 counter-2
Cc1onc(C(=O)NN)c1C(=O)Nc1ncc(C(F)(F)F)cc1Cl | - | - | 55 | - | - | - | - | -
Oc1c(C=C2N=c3ccccc3=N2)sc(=S)n1-c1ccc2ccccc2c1 | - | - | - | - | - | - | . | .
COc1ccc(NC(=O)N(C)C[C@@H]2OCc3cnnn3CCCC(=O)N([C@@H](C)CO)C[C@H]2C)cc1 | - | - | . | . | . | . | . | .
CCc1c(O)c(-c2ccccc2)c(=O)n(-c2ccccn2)c1-c1ccccc1 | - | - | 39 | - | - | - | - | -
CN(Cc1cccc(Cl)c1Cl)CC(O)COc1ccccc1 (centres undefined) | - | - | - | - | - | - | . | .
Cc1ccc(NC(=O)CN(C)C(=O)C(C)OC(=O)c2ccccc2NCCO)cc1 (centres undefined) | - | - | . | - | - | - | . | .
COCCN(C(=S)Nc1c(C)cc(C)cc1C)C(C)c1cccnc1 (centres undefined) | - | - | 49 | - | - | - | - | -
O=C(Nc1ccccc1-c1nc2ccccc2s1)c1ccco1 | - | - | - | - | - | - | . | .
CC(=O)c1c(C)[nH]c(C(=O)NCc2ccc(F)cc2)c1C | - | - | - | - | - | - | . | .
